Assay results as given in ChEMBL document CHEMBL4138103, “Discovery of efficient stimulators for adult hippocampal neurogenesis based on scaffolds in dragon's blood” (Eur J Med Chem, 2017).
The source made the active and inactive calls. No cut-off for these calls is given here.

Tests used:
[1] = Cytotoxicity against human SH-SY5Y cells assessed as cell survival at 100 uM after 24 hrs by MTT assay relative to control; assay type: cell-based; conditions: read-out: Survival
Procedure, shortened: (§1)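 SH-SY5Y human neuroblastoma cells seeded at 5 × 10⁴ cells/mL, incubated 24 h at 37 °C, then exposed to compounds at final concentrations of […] for 24 h. MTT added for a further 4 h at 37 °C. Absorbance read at 570 nm and reported as percent viability. Five parallel samples per condition.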

[2] = Cytotoxicity against human SH-SY5Y cells assessed as cell survival at 500 uM after 24 hrs by MTT assay relative to control; assay type: cell-based; conditions: read-out: Survival; procedure, shortened: as §1
[3] = Cytotoxicity against human SH-SY5Y cells assessed as cell survival at 1000 uM after 24 hrs by MTT assay relative to control; assay type: cell-based; conditions: read-out: Survival; procedure, shortened: as §1
[4] = test system: Rattus norvegicus; assay: In vivo neurogenic activity in Sprague-Dawley rat neural progenitor cells at 2.2 mg/kg, ip qd pretreated for 28 days followed by BrdU addition at 2 hrs interval for twice on day 29 measured after 24 hrs by BrdU incorporation assay; assay type: functional, organism-based
Procedure, shortened: (§2)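 Male SD rats aged 10 weeks, acclimatized 7 days (11 weeks old at start), dosed ip once daily for 28 days with compound in soybean oil containing 10% ethanol; vehicle group received 10% ethanol in oil. On day 29, BrdU in saline given twice at 100 mg/kg, 2 h apart. Rats sacrificed 24 h after the last BrdU. BrdU+ cells in SGZ-GCL counted by DAB immunostaining of 30 µm cryosections; n = 8; mean ± SEM.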

[5] = test system: Rattus norvegicus; assay: In vivo neurogenic activity in Sprague-Dawley rat neural progenitor cells at 4 mg/kg, ip qd pretreated for 28 days followed by BrdU addition at 2 hrs interval for twice on day 29 measured after 24 hrs by BrdU incorporation assay relative to control; assay type: functional; procedure, shortened: as §2
[6] = test system: Rattus norvegicus; assay: In vivo neurogenic activity in Sprague-Dawley rat neural progenitor cells at 0.5 mg/kg, ip qd pretreated for 28 days followed by BrdU addition at 2 hrs interval for twice on day 29 measured after 24 hrs by BrdU incorporation assay; assay type: functional, organism-based
Procedure, shortened: (§3)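 Eleven-week-old SD male rats were dosed ip daily for 28 days in soybean oil with 10% ethanol, against a vehicle control. On day 29 BrdU 100 mg/kg was given twice, 2 h apart, and rats were sacrificed 24 h later. Sections were treated with HCl denaturation, BrdU antibody at 1:500 at 4 °C overnight and DAB detection. BrdU+ cells in the SGZ-GCL were counted, mean ± SEM, n = 8.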

[7] = test system: Rattus norvegicus; assay: In vivo neurogenic activity in Sprague-Dawley rat neural progenitor cells at 0.5 to 4 mg/kg, ip qd pretreated for 28 days followed by BrdU addition at 2 hrs interval for twice on day 29 measured after 24 hrs by BrdU incorporation assay; assay type: functional, organism-based; procedure, shortened: as §3

Row | Compound | viability at 24 h, 100 µM [1] | viability at 24 h, 500 µM [2] | viability at 24 h, 1000 µM [3] | Activity [4] | Activity [5] | Activity [6] | fold change (FC) [5] | Activity [7]
1 | COc1ccc(/C=C/c2ccc(NC(C)=O)cc2)cc1 | 70% | 52.2% | 40.7% | inactive |  |  |  | 
2 | CC(=O)Nc1cccc(C#Cc2ccc3c(c2)OCO3)c1 | 70.6% | 62.9% | 55.3% | inactive |  |  |  | 
3 | COc1cc(/C=C/c2ccc(OC(C)=O)cc2)cc(OC)c1 | 6.48% | 13.9% | 6.75% |  | Active | inactive |  | 
4 | Oc1ccc(/C=C/c2ccc3c(c2)OCO3)cc1 | 39.5% | 20.1% | 14.4% | inactive |  |  |  | 
5 | COc1ccc(/C=C/c2ccc(NC(C)=O)cc2)cc1OC | 68% | 56.5% | 31.3% | inactive |  |  |  | 
6 | O=C(Nc1ccc(/C=C/c2ccc3c(c2)OCO3)cc1)C1CC1 | 98.9% | 97.3% | 85.3% |  |  |  | 2.2 - 3.5 | Active
7 | COc1ccc(OCC#Cc2ccc3c(c2)OCO3)cc1 | 44.1% | 79.7% | 36.3% | Active |  |  |  | 
8 | CS(=O)(=O)Nc1ccc(/C=C/c2ccc3c(c2)OCO3)cc1 | 72.5% | 68.9% | 62.3% |  |  |  | 2.2 - 3.5 | Active
